rCAG RNA binder: molecules binding r(CAG) RNA repeats. r(CAG) RNA repeat, TO-PRO-1 dye displacement fluorescence. inhibition, % at 3 µM. 370,000 tested, 1.3% active;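 active = inhibition above the plate cutoff, the mean of all test compounds on that plate plus 3 SD, cut at about 35% in these data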;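 note: higher means more dye released from RNA so lower well fluorescence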
ABHD5-PLIN5 inh: ABHD5-PLIN5 protein interaction inhibition | Split G. princeps luciferase complementation, luminescence, 4 h | inhibition, % at 4 µM | 360,000 tested, 0.78% active;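 active = inhibition above the mean inhibition across every tested compound plus 3 SD, cut at about 22% in these data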
Target sequence (Q00G26 whole entry, looked up): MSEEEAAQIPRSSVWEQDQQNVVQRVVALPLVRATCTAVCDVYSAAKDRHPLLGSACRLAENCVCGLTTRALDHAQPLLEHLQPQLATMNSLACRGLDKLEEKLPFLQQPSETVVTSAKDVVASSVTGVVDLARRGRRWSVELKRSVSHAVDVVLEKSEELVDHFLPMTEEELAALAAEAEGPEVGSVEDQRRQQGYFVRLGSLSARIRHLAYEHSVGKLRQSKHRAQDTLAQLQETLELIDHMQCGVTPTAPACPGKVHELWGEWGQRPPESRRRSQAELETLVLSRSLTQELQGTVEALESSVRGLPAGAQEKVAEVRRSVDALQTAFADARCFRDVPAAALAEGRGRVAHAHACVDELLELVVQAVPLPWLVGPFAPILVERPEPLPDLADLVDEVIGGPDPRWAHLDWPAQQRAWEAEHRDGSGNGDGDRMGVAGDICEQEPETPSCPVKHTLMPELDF
Target sequence (Q8WTS1 whole entry, looked up): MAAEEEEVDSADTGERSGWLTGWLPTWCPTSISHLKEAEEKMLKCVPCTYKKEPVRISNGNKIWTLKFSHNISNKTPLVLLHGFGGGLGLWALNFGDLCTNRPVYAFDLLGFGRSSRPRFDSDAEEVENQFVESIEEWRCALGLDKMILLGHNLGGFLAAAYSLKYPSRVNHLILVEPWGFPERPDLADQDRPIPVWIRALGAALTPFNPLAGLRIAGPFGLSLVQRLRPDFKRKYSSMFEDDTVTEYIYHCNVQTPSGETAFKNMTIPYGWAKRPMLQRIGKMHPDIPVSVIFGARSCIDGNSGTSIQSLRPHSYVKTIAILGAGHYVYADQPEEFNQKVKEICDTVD
NadD inh: inhibitors of Staphylococcus aureus NadD; purified NadD enzyme, colorimetric absorbance read-out; inhibition, % at 20 µM; 360,000 tested, 0.78% active; in the data active = inhibition above about 26%
core dimer inh: HCV core protein dimerization inhibition | TR-FRET GST/Flag-core106 dimerization, 1536-well | inhibition, % at 5 µM | 300,000 tested, 0.33% active | AID 1899;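 active = inhibition above the mean of all tested compounds plus 3 SD, set per screening campaign, cut at about 45% in these data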
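test system = GST/Flag-tagged HCV core106 proteins | probe or stimulus = Eu donor and XL665 acceptor anti-tag antibodies | times = compound-protein-antibody incubation 4 h at 22.5 °C | signal = TR-FRET, excitation 340 nm, emission 617 and 671 nm | measure = percent inhibition of core106 dimerization signal | controls = wells lacking GST-core106 and wells with excess unlabelled core106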
rCAG bind conf: r(CAG) RNA repeat binding, confirmation | shares compounds with rCAG RNA binder | TO-PRO-1 dye displacement fluorescence | inhibition, % at 3 µM | 4,300 tested, 70% active | AID 652065;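 active = inhibition above a per-plate cutoff, the mean inhibition of sample wells plus 3 SD, cut at about 35% in these data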;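 note: loss of TO-PRO-1 fluorescence as compound displaces dye from 1x1 AA loop RNA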
dCAG dye counter: disrupts DNA CAG TO-PRO-1 complex, flagging rCAG hits; shares compounds with rCAG RNA binder; d(CAG) DNA oligo TO-PRO-1 dye displacement, fluorescence; inhibition, % at 3 µM; 4,300 tested, 94% active;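 active = inhibition above its plate's cutoff, the mean test-well inhibition plus 3 SD, cut at about 4.8% in these data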;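 note: hits displace the dye from DNA and so lower well fluorescence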
DNA CAG DR: DNA CAG dye complex inhibition, dose response counter-screen; 250 tested, 20% active; DNA CAG/GTC duplex TO-PRO-1 dye displacement fluorescence; AID 686960; IC50, µM; shares compounds with rCAG RNA binder; in the data active = IC50 below about 10 µM
Of the large screens only hits and unclear results are named; the others gave an inactive call (follow-up assays come after a bar, where shown). A selection: hits, their analogues and other compounds. The true share with any hit is near 2.6%.

CCOC(=O)CC[C@@H]1CC[C@]2(CCCN(C(=O)c3ccno3)C2)O1	none (no result: ABHD5-PLIN5 inh, NadD inh, core dimer inh)
Cc1noc(NS(=O)(=O)c2ccc(NC(=O)c3ccccc3NS(=O)(=O)c3ccc(F)c(F)c3)cc2)c1C	rCAG RNA binder 76 (no result: core dimer inh) | rCAG bind conf 69 | dCAG dye counter 30
COC(=O)C1=C(C)N(C)C(=NCc2cccc(C(F)(F)F)c2)NC1c1ccc(Cl)cc1 (configuration not stated)	none (no result: ABHD5-PLIN5 inh, NadD inh, core dimer inh)
O=[N+]([O-])c1ccc(N/N=C/c2ccc(O)c(O)c2O)c(S(=O)(=O)N2CCOCC2)c1	rCAG RNA binder 69, NadD inh 29 (no result: core dimer inh) | rCAG bind conf 84 | dCAG dye counter 52
Cc1ccccc1OCC(=O)NNC(=S)NC(=O)c1ccccc1[N+](=O)[O-]	none
Cc1ccc(S(=O)(=O)Nc2nc3ccccc3nc2N2CCN(c3ccccc3F)CC2)cc1	rCAG RNA binder 53.7 | rCAG bind conf 67.7 | dCAG dye counter 27.9
Cc1nc(SCc2nc3ccc(Cl)cc3[nH]2)c2oc3ccccc3c2n1	none (no result: core dimer inh)
Cc1ccc(-c2cc(C(=O)NN=Cc3ccc(N(C)C)cc3)[nH]n2)cc1C	none (no result: ABHD5-PLIN5 inh, NadD inh, core dimer inh)
Cc1ccc(CSc2nc3c(c(SCC(=O)O)n2)CCCC3)cc1	rCAG RNA binder 36 | rCAG bind conf inactive | dCAG dye counter 5.7
COc1cccc(NC(=O)N(C)C[C@H]2OCc3cn(nn3)CCCC(=O)N([C@H](C)CO)C[C@@H]2C)c1	none (no result: ABHD5-PLIN5 inh, NadD inh, core dimer inh)
CCOc1ccc(-n2c(=S)sc3c(=O)n(-c4ccccc4)c(SCC(=O)O)nc32)cc1	rCAG RNA binder 39.3 | rCAG bind conf inactive | dCAG dye counter 5.7
CC1(C(=O)NS(=O)(=O)c2cccc(OC(F)F)c2)CCN1C(=O)Cc1ccccc1 (configuration not stated)	none (no result: core dimer inh)
COc1ccc(OC)c(CNS(=O)(=O)c2ccccc2Br)c1	none (no result: ABHD5-PLIN5 inh, NadD inh, core dimer inh)
O=C(Nc1ccc2c(c1)OCCO2)C(c1ccncc1)n1c(=O)c(-c2ccco2)nc2ccccc21 (configuration not stated)	none (no result: NadD inh, core dimer inh)
CCOc1cc(/C=C(\C(=O)O)c2ccc(S(=O)(=O)N3CCCC3)s2)ccc1OC	none (no result: core dimer inh)
O=C(O)c1cccc(NC(=O)c2cc(NC(=O)c3ccccc3)cc(NC(=O)c3ccccc3)c2)c1	rCAG RNA binder 66 | rCAG bind conf 60 | dCAG dye counter 24
CCOC(=O)c1[nH]c2ccc(C)cc2c1NC(=O)CN1CCCCC1	none
Cc1ccc(C)n1/N=C1/NC(=O)CS1	rCAG RNA binder 36 | rCAG bind conf inactive | dCAG dye counter 9.9
COC(=O)c1cc(C2(c3c[nH]c4ccccc34)CCN(C(=O)OC(C)(C)C)CC2)n2ccccc12	none (no result: ABHD5-PLIN5 inh, NadD inh, core dimer inh)
Cc1noc(NS(=O)(=O)c2ccc(N/C=C\C(=O)c3ccc(F)cc3)cc2)c1C	rCAG RNA binder 36 | rCAG bind conf 43 | dCAG dye counter 7.9
CCOC(=O)C1=C(C)N=c2s/c(=C\c3ccc(OCC(=O)O)cc3)c(=O)n2C1c1ccc(OC(C)C)cc1 (configuration not stated)	rCAG RNA binder 64.5 | rCAG bind conf 85.0 | dCAG dye counter 54.5
COc1ccc(N2CCN(C(=O)C3CCN(S(=O)(=O)c4ccc5c(c4)CC(C)N5C(=O)C4CC4)CC3)CC2)cc1 (configuration not stated)	none (no result: ABHD5-PLIN5 inh, NadD inh, core dimer inh)
COC(=O)[C@@H](Cc1ccccc1)NC(=O)Cn1cc(C)c(=O)[nH]c1=O	none (no result: core dimer inh)
CC(C)CCNc1nc2ccccc2nc1NS(=O)(=O)c1cccs1	rCAG RNA binder 56 | rCAG bind conf inactive | dCAG dye counter 5.5
COc1ccc(C2=Nc3cccc4cccc(c34)N2)cc1	none
O=C(C(=O)N1CCN(C(=O)c2cc(C(F)(F)F)cc(C(F)(F)F)c2)CC1)c1cccc(C(F)(F)F)c1	none (no result: ABHD5-PLIN5 inh, NadD inh, core dimer inh)
CCOC(=O)Cc1cc(=O)n(-c2nc3ccccc3s2)[nH]1	rCAG RNA binder 73 | rCAG bind conf inactive | dCAG dye counter 12
NS(=O)(=O)c1ccc(Nc2nc(-c3ccc4ccccc4c3)cs2)cc1	rCAG RNA binder 52 | rCAG bind conf 36 | dCAG dye counter 20
C[C@@H]1COc2cc(N3CCCC3)ccc2S(=O)(=O)N1C	none (no result: ABHD5-PLIN5 inh, NadD inh, core dimer inh)
CC1(C(=O)NS(=O)(=O)c2ccc(C#N)cc2)CCN1C(=O)Cc1ccc(-c2ccccc2)cc1 (configuration not stated)	rCAG RNA binder 42.2 (no result: core dimer inh) | rCAG bind conf 42.6 | dCAG dye counter 11.3
